From ChEMBL document CHEMBL2176974, “A bactericidal guanidinomethyl biaryl that alters the dynamics of bacterial FtsZ polymerization” (J Med Chem, 2012) come the findings set out here.

The structures appear in SMILES notation. The source made the active and inactive calls. No cut-off for these calls is given here.

Assay [1] relates to Enterococcus faecalis. Put plainly: Binding affinity to Enterococcus faecalis FtsZ by fluorescence anisotropy BoGTPgammaS competition assay. Summed up: (§1)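 Competition with fluorescent BoGTPγS. BoGTPγS (1 μM final) was mixed with 5 μM FtsZ and compound or unlabeled GTP at 0–40 μM. Buffer was 50 mM Tris·HCl pH 7.4, 50 mM KCl, 2 mM magnesium acetate. After 5 min at 25 °C, anisotropy was read at excitation 488 nm and emission 510 nm, in triplicate and averaged.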

Assay [2] has as its target T1, Cell division protein FtsZ (Escherichia coli K-12) (UniProt P0A9A6).
T1 sequence (whole entry): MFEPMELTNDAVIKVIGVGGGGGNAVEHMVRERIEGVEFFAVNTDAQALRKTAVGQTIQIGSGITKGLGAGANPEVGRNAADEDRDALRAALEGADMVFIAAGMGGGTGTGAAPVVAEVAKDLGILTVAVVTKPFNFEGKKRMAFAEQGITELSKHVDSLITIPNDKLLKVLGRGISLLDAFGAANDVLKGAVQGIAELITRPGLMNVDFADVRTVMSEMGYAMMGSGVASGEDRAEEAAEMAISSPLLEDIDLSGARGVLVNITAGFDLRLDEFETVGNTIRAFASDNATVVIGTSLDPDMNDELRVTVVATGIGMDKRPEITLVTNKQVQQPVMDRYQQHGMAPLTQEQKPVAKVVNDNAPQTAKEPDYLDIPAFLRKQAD
Put plainly: Binding affinity to Escherichia coli FtsZ by fluorescence anisotropy BoGTPgammaS competition assay. Summed up:
as §1
(Polarisation of emitted light reports the rotation of a fluorescent probe.)

Assay [3] has as its target T2, Cell division protein FtsZ (Staphylococcus aureus) (UniProt P0A031).
T2 sequence (whole entry): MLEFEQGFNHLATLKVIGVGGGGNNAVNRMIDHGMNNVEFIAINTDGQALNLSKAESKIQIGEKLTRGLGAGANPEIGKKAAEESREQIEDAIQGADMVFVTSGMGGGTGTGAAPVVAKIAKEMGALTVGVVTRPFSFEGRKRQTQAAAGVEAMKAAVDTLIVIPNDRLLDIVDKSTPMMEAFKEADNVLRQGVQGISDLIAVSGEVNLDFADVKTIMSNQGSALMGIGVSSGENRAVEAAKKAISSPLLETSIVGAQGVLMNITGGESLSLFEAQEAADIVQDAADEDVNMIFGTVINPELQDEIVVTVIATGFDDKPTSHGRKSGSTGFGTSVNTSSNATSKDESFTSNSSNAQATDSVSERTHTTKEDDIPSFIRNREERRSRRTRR
Put plainly: Binding affinity to Staphylococcus aureus FtsZ expressed in Escherichia coli BL21 (DE3) by fluorescence anisotropy BoGTPgammaS competition assay. Summed up:
as §1

For assay [4], the system named is Escherichia coli. Put plainly: Potency index, ratio of MBC to MIC for Escherichia coli W4573. In kind it is functional. Summed up: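 MBC/MIC ratio. MIC: CLSI broth microdilution, 10⁵ CFU/mL in CAMH broth, 24 h at 37 °C, OD600, 90% inhibition. MBC: well aliquots plated on tryptic soy agar, counted after 24 h, 3-log CFU reduction. Ratio 1–2 read as bactericidal, ≥8 as bacteriostatic.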

Assay [5] relates to Escherichia coli. Put plainly: Antimicrobial activity against Escherichia coli W4573 incubated for 24 hrs in broth followed by colony transfer to tryptic soy agar for further 24 hrs incubation. Conditions: W4573, 24 h. The class given is functional. The method in brief:
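MBC: broth microdilution as for MIC (10⁵ CFU/mL, CAMH broth, 24 h, 37 °C). Aliquots from wells were then plated on tryptic soy agar and colonies counted after 24 h. MBC taken as the lowest concentration giving a 3-log CFU reduction.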

Assay [6] concerns Escherichia coli. Put plainly: Antimicrobial activity against Escherichia coli W4573 incubated for 24 hrs by broth microdilution method. In kind it is functional. Conditions: W4573, 24 h. The method in brief:
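CLSI broth microdilution. Log-phase bacteria at 10⁵ CFU/mL were exposed to 2-fold serial dilutions (64 to 0.016 μg/mL) in cation-adjusted Mueller-Hinton broth, 5% defibrinated sheep blood added for Streptococcus. Incubated aerobically 24 h at 37 °C. Growth read as OD600; MIC taken as the lowest concentration giving 90% growth inhibition.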
Background: Dilution methods test growth across graded concentrations, often in twofold steps.

The target in assay [7] is Tubulin beta chain (Sus scrofa) (UniProt P02554). Put plainly: Stimulation of MAP-rich pig beta-tubulin polymerization at 25 ug/mL by microtiter plate-based light scattering assay. The method in brief:
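MAP-rich porcine tubulin (70% β-tubulin, 30% MAPs) at 2 mg/mL with 1 mM GTP. Buffer was 80 mM PIPES·NaOH pH 7.0, 2 mM MgCl₂, 1 mM EGTA. Light scattering was followed as A340 continuously at 37 °C for 60 min, against a DMSO vehicle.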

Assay [8] has as its system Enterococcus faecalis. Put plainly: microbe, parasite or virus in culture. The class given is functional. Conditions: ATCC 51575, 24 h.
Assay [9] relates to Enterococcus faecalis. Put plainly: microbe, parasite or virus in culture. The class given is functional. The conditions noted are these: ATCC 19433, 24 h.
Assay [10] deals with Enterococcus faecalis. Put plainly: Stimulation of Enterococcus faecalis FtsZ self-polymerization at 40 ug/mL by microtiter plate-based light scattering assay. Summed up: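 Purified E. faecalis FtsZ (10 μM) mixed with compound (0–40 μg/mL) and 1 mM GTP in 50 mM Tris-HCl pH 7.4, 50 mM KCl, 2 mM magnesium acetate, 10 mM CaCl2. Polymerization followed continuously as light scattering (A340) at 25 °C over 400 min.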

Assay [11] concerns Staphylococcus aureus. Put plainly: microbe, parasite or virus in culture. In kind it is functional. Conditions: 8325-4, 24 h.
For assay [12], the target named is Tubulin beta chain (Sus scrofa) (UniProt P02554). The conditions noted are these: 10 ug/mL.
Chain of Tubulin beta chain (Sus scrofa) (P02554 whole entry): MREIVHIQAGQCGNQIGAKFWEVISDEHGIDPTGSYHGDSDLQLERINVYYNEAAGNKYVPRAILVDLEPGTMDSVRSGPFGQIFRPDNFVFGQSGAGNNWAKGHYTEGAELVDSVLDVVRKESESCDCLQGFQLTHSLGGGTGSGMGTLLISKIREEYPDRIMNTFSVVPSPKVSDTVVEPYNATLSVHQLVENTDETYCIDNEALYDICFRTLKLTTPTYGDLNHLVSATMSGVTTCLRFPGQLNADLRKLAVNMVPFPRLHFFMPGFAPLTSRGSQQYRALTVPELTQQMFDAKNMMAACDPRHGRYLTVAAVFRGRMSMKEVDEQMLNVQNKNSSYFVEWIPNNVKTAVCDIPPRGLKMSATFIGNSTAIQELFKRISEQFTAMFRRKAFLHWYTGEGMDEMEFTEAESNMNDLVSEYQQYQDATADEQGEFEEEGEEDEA

For `Nc1nc(=O)c2ncn([C@@H]3O[C@H](COP(=O)(O)OP(=O)(O)OP(=O)(O)O)[C@@H](O)C3O)c2[nH]1` (single isomer, unassigned), the Activity result in [1], in assay [2] and in assay [3] was “Dose-dependent effect” in each case.

As for `NC[C@@H]1O[C@H](O[C@H]2[C@@H](O)[C@H](O[C@@H]3[C@@H](O)[C@H](N)C[C@H](N)[C@H]3O[C@H]3O[C@H](CN)[C@@H](O)[C@H](O)[C@H]3N)O[C@@H]2CO)[C@H](N)[C@@H](O)[C@@H]1O.O.O=S(=O)(O)O` [NEOMYCIN TRISULFATE HYDRATE], the Ratio in assay [4] is listed as 2. The compound also gave an MBC in [5] of 2 µg/mL. Further, the MIC in assay [6] amounted to 1 µg/mL.

As to `CC(=O)O[C@H]1C(=O)[C@@]2(C)[C@H]([C@H](OC(=O)c3ccccc3)[C@]3(O)C[C@H](OC(=O)[C@H](O)[C@@H](NC(=O)c4ccccc4)c4ccccc4)C(C)=C1C3(C)C)[C@]1(OC(C)=O)CO[C@@H]1C[C@@H]2O`, in assay [7], the result was Active.

As to `CN[C@H](CC(C)C)C(=O)N[C@H]1C(=O)N[C@@H](CC(N)=O)C(=O)N[C@H]2C(=O)N[C@H]3C(=O)N[C@H](C(=O)N[C@H](C(=O)O)c4cc(O)cc(O)c4-c4cc3ccc4O)[C@H](O)c3ccc(c(Cl)c3)Oc3cc2cc(c3O[C@@H]2O[C@H](CO)[C@@H](O)[C@H](O)[C@H]2O[C@H]2C[C@](C)(N)[C@H](O)[C@H](C)O2)Oc2ccc(cc2Cl)[C@H]1O.Cl` [VANCOMYCIN HYDROCHLORIDE], the MIC in assay [8] is over 64 µg/mL; in assay [9], 1 µg/mL. Besides, the outcome in assay [10] was inactive. Further, the MBC in assay [11] stood at 1 µg/mL.

With `COC(=O)Nc1nc2cc(C(=O)c3cccs3)ccc2[nH]1`, in assay [12], the inhibition entry is “Active”.
